Measured values as given in publication PMC10424151 (Molecular Therapy. Nucleic Acids, 2023).

What was measured:
[1] = Dynamic light-scattering measurement of hydrodynamic radius; assay type: physicochemical; conditions: DLS, 100 μM peptide + 1 μM bDNA, 1 h incubation, 25 °C
In short: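 bDNA was dissolved in self-assembly buffer, pH 7.4, and filtered through 0.22 µm. Linear peptide (100 µM) was incubated with 1 µM bDNA for 1 h, with peptide alone as control. DLS was read at 658 nm with a 175° scattering angle at 25°C, averaging triplicate readings. Rh came from autocorrelation analysis via the translational diffusion coefficient and the Stokes-Einstein relation.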

[2] = target: T1, DNase I (Homo sapiens, UniProt P24855); experiment: DNase I stability assay; assay type: in vitro ADME; conditions: for stability of peptide-bDNA complex in the presence of DNase I: 1 μM bDNA + 50 or 100 μM peptide, 10 U/mL DNase I, up to 30 min, 37 °C, 2% AGE
T1 sequence (P24855 23-282): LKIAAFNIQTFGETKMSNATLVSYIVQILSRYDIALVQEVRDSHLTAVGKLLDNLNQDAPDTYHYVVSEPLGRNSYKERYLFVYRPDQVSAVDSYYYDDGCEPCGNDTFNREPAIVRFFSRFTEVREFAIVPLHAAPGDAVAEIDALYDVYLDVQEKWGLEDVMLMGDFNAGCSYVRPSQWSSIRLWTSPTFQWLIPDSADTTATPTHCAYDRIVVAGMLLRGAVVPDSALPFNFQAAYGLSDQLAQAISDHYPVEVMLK
In short: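 Complexes of 1 µM bDNA pre-incubated with 100 µM linear peptide were exposed to 10 U/mL DNase I for 15 and 30 min. A second set used 1 µM bDNA with 50 µM linear peptide, digested for 5, 10, 20 and 30 min at 37°C. Digests were run on 2% agarose gels at 80 V for 25 min, and stability was judged from band intensity.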

[3] = system: Alexa 488 bDNA; experiment: Absorbance; assay type: binding; conditions: 1 μM Alexa 488 bDNA, peptide/bDNA 0:1 to 100:1, 1 h, 25 °C, 495 nm
In short: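 Alexa 488-labelled bDNA (1 μM) incubated 1 h at 25 °C with linear test peptide at peptide/bDNA molar ratios 0:1 to 100:1. UV-vis absorbance spectra recorded over 450–550 nm. Hypochromicity expressed as ΔOD_r = (OD0 − OD)/OD0, where OD0 is free labelled bDNA and OD is the bDNA–peptide complex, then plotted against molar ratio.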

[4] = Release of bDNA from peptide complexes; assay type: in vitro ADME; conditions: 1 μM bDNAaso + 100 μM W4R4 in serum-free DMEM, 1% SDS, 30 min, 2% agarose gel
In short: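 Gel-shift release: 1 μM bDNAaso was complexed with 100 μM test peptide in 20 μL serum-free DMEM for 1 h at room temperature. The complex was exposed to 1% SDS for 30 min, then run on 2% agarose for 25 min at constant 80 V and the gel imaged.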

[5] = system: HCT-116 cells; experiment: Cellular uptake of Alexa 488-labeled bDNA by FACS; assay type: cell-based; conditions: HCT-116, 75 nM Alexa 488-labeled bDNA + 25 μM peptide, overnight
In short: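 HCT-116 cells (2×10^5 per well) seeded overnight in serum-free DMEM, then washed twice with PBS. Alexa 488-bDNA (75 nM) premixed with test peptide (25 μM) in DMEM about 30 min at room temperature, added to cells and left overnight at 37 °C. Cells detached with 0.25% trypsin/0.53 mM EDTA (5 min, 37 °C), pelleted at 700 × g for 5 min, washed twice, resuspended in PBS and analysed by flow cytometry.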

[6] = Zeta potential measurement; assay type: physicochemical; conditions: 1 μM bDNA + 100 μM peptide, 1 h, 25 °C
In short: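 bDNA (1 μM) incubated 1 h with 100 μM linear test peptide. bDNA alone and peptide alone at the same concentrations incubated 1 h at 25 °C as controls. Zeta potential […] by the Smoluchowski approximation. Values are the mean of triplicate readings.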

[7] = system: bDNAaso; experiment: Isothermal titration calorimetry of linear peptides with bDNA; assay type: binding; conditions: 25 °C, 1 μM bDNA titrated with 100 μM peptide, 1× TEAM buffer pH 7.4
[8] = system: bDNAaso; experiment: CD titration of bDNAaso with linear peptides; assay type: binding; conditions: 1 μM bDNA, 5 to 100 μM peptide, 25 °C (Figures 4G and S13G)

| Substance | change of hydrodynamic radii of the peptide in the presence of bDNAs [1] | stability of peptide-bDNA complex in the presence of DNase I [2] | change in absorbance of Alexa 488 bDNA with increasing molar ratio of peptide [3] | protection of peptide-bound bDNAs against nuclease degradation ([2]; peptide-bound bDNAs, Figures S19 and S20) | effect of SDS on the W4R4-bDNAaso complex [4] | cellular internalization relative to W3R3 (FACS) [5] | zeta potential of bDNA in the presence of the peptide [6] | binding affinity to bDNAaso relative to other peptide-bound bDNAs (ITC) [7] | CD peak intensities of bDNA in peptide-bDNA complex [8] |
| --- | --- | --- | --- | --- | --- | --- | --- | --- | --- |
| Ac-WWWGGGRRR-Am [W3R3] | moderate increase | retained the stability |  |  |  |  |  |  |  |
| Ac-WWWGGHHHH-Am [W3H4] | moderate increase |  |  |  |  |  |  |  |  |
| Ac-WWWWGGHHHH-Am [W4H4] | increased significantly | degraded close to the control | no significant alteration in absorbance | 20% |  |  |  |  |  |
| Ac-WWWWGGRRRR-Am [W4R4] | increased significantly | retained the stability | significant decline in absorbance |  | triggered the release | 1.7 fold | positive zeta potential | about nine times higher | flattened to the baseline |
